Results from different studies.
Each line is one published result; the experiments were not run side by side.
KCNH2: Voltage-gated inwardly rectifying potassium channel KCNH2 (KCNH2, Homo sapiens, UniProt Q12809)
UGT2B7: UDP-glucuronosyltransferase 2B7 (UGT2B7, Homo sapiens, UniProt P16662)

`CCc1cccc(C(=O)Nc2cc(C)nn2-c2nc(CC)cc(=O)[nH]2)c1` has an inhibition of 0% (KCNH2; ligand displacement, radioligand; 10 µM).
With `O=c1ccc2ccccc2o1` the inhibition was -13.1% (KCNH2; ligand displacement, radioligand; 10 µM, cell membranes).
For `O=C(O)C(F)(F)C(F)(F)C(F)(F)C(F)(F)C(F)(F)C(F)(F)C(F)(F)F`, the Km was 149 µM (Solute carrier organic anion transporter family member 2B1 (SLCO2B1, Homo sapiens, UniProt O94956); transporter uptake, substrate; CHO; 1 min, pH 7.4).
For `COc1ccc(CCC2CCCC(CCc3ccc(OC)cc3)N2C[C@@H](O)CO)cc1` (stereo in doubt), the IC50 was about 70 nM (KCNH2; ion current, inhibitor, patch clamp).
`CN1CCN(Cc2ccc(NC(=O)c3cncc(C#Cc4cnc(N)c5ncccc45)c3)cc2C(F)(F)F)CC1` has an IC50 of over 30000 nM (KCNH2; ion current, inhibitor).
The inhibition of `C=C1CCC2C(C)(CO)C(=O)CCC2(C)C1C=CC1=CCOC1=O` (stereo not drawn) is reported as 90% (UGT2B7; enzyme activity, inhibitor; 100 µM).
For `CC(C)N1CCC[C@H]1CNC(=O)c1cn(C2CCCC2)c(=O)c2c1c1ccccc1n2C`, the inhibition was 39% (KCNH2; ligand displacement, radioligand; 10 µM).
For `C=C1CC[C@@H]2[C@](C)(CO)[C@H](O)CC[C@@]2(C)[C@@H]1/C=C/C1=CCOC1=O`, the inhibition was 80% (UGT2B7; enzyme activity, inhibitor; 100 µM).
The inhibition of `Clc1ccc2c(C3CCN(CCc4c[nH]c5ccccc45)CC3)c[nH]c2c1` is reported as 99% (KCNH2; ligand displacement, radioligand; 10 µM).
